Results: ChEMBL document CHEMBL3352188, “Synthesis, antimicrobial and molecular docking studies of enantiomerically pure N-alkylated β-amino alcohols from phenylpropanolamines” (2014)
Active and inactive are the calls of the source.

Legend:
[1] = test system: Shigella flexneri; experiment: Antimicrobial activity against Shigella flexneri MTCC 1457 at 1 mg/disc after 24 hrs by disc diffusion assay; format: functional
Outline: (§1)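 Disc diffusion on Mueller Hinton agar. Inoculum was grown in MHB for 24 h at 37 °C, swabbed onto the plates and dried for 10 min. Discs with 1 mg compound were left 30 min at room temperature for diffusion, then incubated at 37 °C for 24 h. Inhibition zone was read in mm; run twice. Solvent was the negative control, streptomycin the positive control.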

[2] = test system: Salmonella typhimurium; experiment: Antimicrobial activity against Salmonella typhimurium MTCC 1251 at 1 mg/disc after 24 hrs by disc diffusion assay; format: functional, Salmonella enterica subsp. enterica serovar Typhimurium; outline: as §1
[3] = test system: Klebsiella aerogenes; experiment: Antimicrobial activity against Enterobacter aerogenes MTCC 111 after 24 hrs by two fold dilution method; format: functional; conditions: MTCC 111, 24 h
Outline: (§2)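 Broth two-fold serial dilution in 96-well plates from 1000 to 7.81 µg/mL, compound in DMSO (2%). Inoculum was grown in MHB for 24 h at 37 °C; plates were incubated 24 h at 37 °C. 5 µL of broth was spotted onto MHA; MIC was the lowest concentration with no visible growth on agar. Streptomycin was the positive control.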

[4] = test system: Staphylococcus aureus; experiment: Bactericidal activity against methicillin-resistant Staphylococcus aureus MTCC 96 after 24 hrs by two fold dilution method; format: functional; conditions: MTCC 96, 24 h
Outline: (§3)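 Tubes held 5 mL MHB with two-fold dilutions from 1000 to 7.81 µg/mL and were inoculated with 5 × 10^5 to 1 × 10^6 cells in 0.1 mL MHB, incubated without shaking. Turbidity was checked at 20 h, tubes vortexed and re-incubated 4 h.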

[5] = test system: Malassezia pachydermatis; experiment: Fungicidal activity against Malassezia pachydermatis after 48 to 72 hrs by two fold dilution method; format: functional
[6] = test system: Klebsiella pneumoniae; experiment: Antimicrobial activity against Klebsiella pneumoniae MTCC 109 after 24 hrs by two fold dilution method; format: functional; conditions: MTCC 109, 24 h; outline: as §2
[7] = test system: Salmonella enterica subsp. enterica serovar Paratyphi B; experiment: Antimicrobial activity against Salmonella paratyphi B after 24 hrs by two fold dilution method; format: functional; outline: as §2
[8] = test system: Staphylococcus aureus; experiment: Antimicrobial activity against methicillin-resistant Staphylococcus aureus MTCC 96 after 24 hrs by two fold dilution method; format: functional; conditions: MTCC 96, 24 h; outline: as §2
[9] = test system: Salmonella enterica subsp. enterica serovar Paratyphi B; experiment: Antimicrobial activity against Salmonella paratyphi B at 1 mg/disc after 24 hrs by disc diffusion assay; format: functional; outline: as §1
[10] = test system: Staphylococcus aureus; experiment: Antimicrobial activity against Staphylococcus aureus MTCC 96 after 24 hrs by two fold dilution method; format: functional; conditions: MTCC 96, 24 h; outline: as §2
[11] = test system: Salmonella typhimurium; experiment: Antimicrobial activity against Salmonella typhimurium MTCC 1251 after 24 hrs by two fold dilution method; format: functional, Salmonella enterica subsp. enterica serovar Typhimurium; conditions: Salmonella enterica, MTCC 1251, 24 h; outline: as §2
[12] = test system: Klebsiella aerogenes; experiment: Bactericidal activity against Enterobacter aerogenes MTCC 111 after 24 hrs by two fold dilution method; format: functional; conditions: MTCC 111, 24 h; outline: as §3
[13] = test system: Micrococcus luteus; experiment: Bactericidal activity against Micrococcus luteus MTCC 106 after 24 hrs by two fold dilution method; format: functional; conditions: MTCC 106, 24 h; outline: as §3
[14] = test system: Klebsiella pneumoniae; experiment: Bactericidal activity against Klebsiella pneumoniae MTCC 109 after 24 hrs by two fold dilution method; format: functional; conditions: MTCC 109, 24 h; outline: as §3
[15] = test system: Candida albicans; experiment: Antimicrobial activity against Candida albicans MTCC 227 at 1 mg/disc after 24 hrs by disc diffusion assay; format: functional
[16] = test system: Candida albicans; experiment: Fungicidal activity against Candida albicans MTCC 227 after 48 to 72 hrs by two fold dilution method; format: functional
[17] = test system: Pseudomonas aeruginosa; experiment: Antimicrobial activity against Pseudomonas aeruginosa MTCC 741 after 24 hrs by two fold dilution method; format: functional; conditions: MTCC 741, 24 h; outline: as §2
[18] = test system: Malassezia pachydermatis; experiment: Antimicrobial activity against Malassezia pachydermatis after 48 to 72 hrs by two fold dilution method; format: functional
Outline: (§4)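 Yeast was grown in Sabouraud dextrose broth at 28 °C for 48 h and tested per CLSI reference methods. Two-fold serial dilutions from 1000 to 7.81 µg/mL, compound in DMSO (2%), in 96-well plates, incubated 48–72 h at 28 °C. MIC was the lowest concentration with no visible fungal growth. Ketoconazole was the positive control.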

[19] = test system: Staphylococcus aureus; experiment: Bactericidal activity against Staphylococcus aureus MTCC 96 after 24 hrs by two fold dilution method; format: functional; conditions: MTCC 96, 24 h; outline: as §3
[20] = test system: Malassezia pachydermatis; experiment: Antimicrobial activity against Malassezia pachydermatis at 1 mg/disc after 24 hrs by disc diffusion assay; format: functional
[21] = test system: Klebsiella aerogenes; experiment: Antimicrobial activity against Enterobacter aerogenes MTCC 111 at 1 mg/disc after 24 hrs by disc diffusion assay; format: functional; outline: as §1
[22] = test system: Salmonella typhimurium; experiment: Bactericidal activity against Salmonella typhimurium MTCC 1251 after 24 hrs by two fold dilution method; format: functional, Salmonella enterica subsp. enterica serovar Typhimurium; conditions: Salmonella enterica, MTCC 1251, 24 h; outline: as §3
[23] = test system: Proteus vulgaris; experiment: Bactericidal activity against Proteus vulgaris MTCC 1771 after 24 hrs by two fold dilution method; format: functional; conditions: MTCC 1771, 24 h; outline: as §3
[24] = test system: Shigella flexneri; experiment: Antimicrobial activity against Shigella flexneri MTCC 1457 after 24 hrs by two fold dilution method; format: functional; conditions: MTCC 1457, 24 h; outline: as §2
[25] = test system: Staphylococcus aureus; experiment: Antimicrobial activity against […] Staphylococcus aureus MTCC 96 at 1 mg/disc after 24 hrs by disc diffusion assay; format: functional; outline: as §1
[26] = test system: Micrococcus luteus; experiment: Antimicrobial activity against Micrococcus luteus MTCC 106 after 24 hrs by two fold dilution method; format: functional; conditions: MTCC 106, 24 h; outline: as §2
[27] = test system: Candida albicans; experiment: Antimicrobial activity against Candida albicans MTCC 227 after 48 to 72 hrs by two fold dilution method; format: functional; outline: as §4
[28] = test system: Shigella flexneri; experiment: Bactericidal activity against Shigella flexneri MTCC 1457 after 24 hrs by two fold dilution method; format: functional; conditions: MTCC 1457, 24 h; outline: as §3
[29] = test system: Klebsiella pneumoniae; experiment: Antimicrobial activity against Klebsiella pneumoniae MTCC 109 at 1 mg/disc after 24 hrs by disc diffusion assay; format: functional; outline: as §1
[30] = test system: Proteus vulgaris; experiment: Antimicrobial activity against Proteus vulgaris MTCC 1771 at 1 mg/disc after 24 hrs by disc diffusion assay; format: functional; outline: as §1
[31] = test system: Micrococcus luteus; experiment: Antimicrobial activity against Micrococcus luteus MTCC 106 at 1 mg/disc after 24 hrs by disc diffusion assay; format: functional; outline: as §1
[32] = test system: Pseudomonas aeruginosa; experiment: Antimicrobial activity against Pseudomonas aeruginosa MTCC 741 at 1 mg/disc after 24 hrs by disc diffusion assay; format: functional; outline: as §1
[33] = test system: Staphylococcus aureus; experiment: Antimicrobial activity against Staphylococcus aureus MTCC 96 at 1 mg/disc after 24 hrs by disc diffusion assay; format: functional; outline: as §1
[34] = test system: Salmonella enterica subsp. enterica serovar Paratyphi B; experiment: Bactericidal activity against Salmonella paratyphi B after 24 hrs by two fold dilution method; format: functional; outline: as §3
[35] = test system: Bacillus subtilis; experiment: Antimicrobial activity against Bacillus subtilis MTCC 441 after 24 hrs by two fold dilution method; format: functional; conditions: MTCC 441, 24 h; outline: as §2
[36] = test system: Proteus vulgaris; experiment: Antimicrobial activity against Proteus vulgaris MTCC 1771 after 24 hrs by two fold dilution method; format: functional; conditions: MTCC 1771, 24 h; outline: as §2
[37] = test system: Bacillus subtilis; experiment: Antimicrobial activity against Bacillus subtilis MTCC 441 at 1 mg/disc after 24 hrs by disc diffusion assay; format: functional; outline: as §1
[38] = test system: Pseudomonas aeruginosa; experiment: Bactericidal activity against Pseudomonas aeruginosa MTCC 741 after 24 hrs by two fold dilution method; format: functional; conditions: MTCC 741, 24 h; outline: as §3
[39] = test system: Bacillus subtilis; experiment: Bactericidal activity against Bacillus subtilis MTCC 441 after 24 hrs by two fold dilution method; format: functional; conditions: MTCC 441, 24 h; outline: as §3

CC[C@@H](N[C@@H](C)[C@H](O)c1ccccc1)c1ccccc1.Cl
22 mm: inhibition zone (IZ) [15] | inhibition zone (IZ) [33]
24 mm: inhibition zone (IZ) [20]
18 mm: inhibition zone (IZ) [32]
62.5 µg/mL: MIC [7] | MBC [12] | MBC [13] | MIC [17] | MBC [38]
15.6 µg/mL: MIC [6] | MBC [14] | MIC [24]
23 mm: inhibition zone (IZ) [29]
31.2 µg/mL: MIC [3] | MBC [4] | MFC [5] | MIC [8] | MIC [10] | MIC [11] | MFC [16] | MIC [18] | MBC [19] | MBC [22] | MBC [23] | MIC [26] | MIC [27] | MBC [28] | MIC [35] | MIC [36] | MBC [39]
21 mm: inhibition zone (IZ) [1] | inhibition zone (IZ) [21] | inhibition zone (IZ) [30] | inhibition zone (IZ) [31]
20 mm: inhibition zone (IZ) [2] | inhibition zone (IZ) [25] | inhibition zone (IZ) [37]
125 µg/mL: MBC [34]
19 mm: inhibition zone (IZ) [9]

CC[C@@H](C)N[C@@H](C)[C@H](O)c1ccccc1.Cl (mixture of isomers)
inactive: inhibition zone (IZ) [1] | inhibition zone (IZ) [15] | inhibition zone (IZ) [20] | inhibition zone (IZ) [21] | inhibition zone (IZ) [25] | inhibition zone (IZ) [29] | inhibition zone (IZ) [30] | inhibition zone (IZ) [31] | inhibition zone (IZ) [32] | inhibition zone (IZ) [37]
10 mm: inhibition zone (IZ) [2] | inhibition zone (IZ) [9] | inhibition zone (IZ) [33]

CC[C@H](C)N[C@H](C)[C@@H](O)c1ccccc1.Cl (mixture of isomers)
inactive: inhibition zone (IZ) [1] | inhibition zone (IZ) [9] | inhibition zone (IZ) [15] | inhibition zone (IZ) [21] | inhibition zone (IZ) [25] | inhibition zone (IZ) [29] | inhibition zone (IZ) [33] | inhibition zone (IZ) [37]
10 mm: inhibition zone (IZ) [2] | inhibition zone (IZ) [20] | inhibition zone (IZ) [30] | inhibition zone (IZ) [31] | inhibition zone (IZ) [32]

CN[C@@H]1[C@H](O[C@H]2[C@H](O[C@H]3[C@H](O)[C@@H](O)[C@H](N=C(N)N)[C@@H](O)[C@@H]3N=C(N)N)O[C@@H](C)[C@]2(O)C=O)O[C@@H](CO)[C@H](O)[C@H]1O [STREPTOMYCIN]
62.5 µg/mL: MIC [7]
26 mm: inhibition zone (IZ) [31]
22 mm: inhibition zone (IZ) [21]
6.25 µg/mL: MIC [6] | MIC [8] | MIC [10] | MIC [24] | MIC [26] | MIC [35]
30 mm: inhibition zone (IZ) [1] | inhibition zone (IZ) [9] | inhibition zone (IZ) [25] | inhibition zone (IZ) [30] | inhibition zone (IZ) [32] | inhibition zone (IZ) [37]
18 mm: inhibition zone (IZ) [2]
14 mm: inhibition zone (IZ) [33]
30 µg/mL: MIC [11]
25 µg/mL: MIC [3] | MIC [17] | MIC [36]
20 mm: inhibition zone (IZ) [29]
